For assay [1], the system named is NCI-H1975. Put plainly: Reduction in total EGFR L858R and T790M mutant levels in gefinitib-resistant and 24 hrs serum starved human NCI-H1975 cells at 10 uM pre-incubated for 1 hr before EGF stimulation for 30 mins by Western blot method. The format is functional, cell-based. Put shortly: (§1)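 Cells in RPMI-1640 with 10% FBS were plated at 1×10^6 per 10-cm dish, cultured overnight, then kept serum-free for 24 h. They were pre-treated with 10 μM compound for 1 h, serum-free, then stimulated with EGF 20 ng/mL (20 min in methods, 30 min in legend). Whole-cell lysates, 40 μg/lane, were run on 10% SDS-PAGE, blotted to PVDF, probed for pan-EGFR and pEGFR (Tyr1068), and detected by ECL.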
In general terms: Immunoblotting shows a protein as a band on a membrane.

Assay [2] relates to CL1-5. The assay can be described thus: Reduction in total wild type EGFR levels in gefinitib-insensitive and 24 hrs serum starved human CL1-5 cells at 10 uM pre-incubated for 1 hr before EGF stimulation for 30 mins by Western blot method. The format is functional. In short, it runs like this: as §1
Assay [3] concerns Epidermal growth factor receptor (Homo sapiens), P00533 [L858R,T790M]. As to conditions: NCI-H1975, at 10 µM.
Chain of Epidermal growth factor receptor (Homo sapiens), P00533 [L858R,T790M] (P00533 whole entry T790M/L858R, looked up): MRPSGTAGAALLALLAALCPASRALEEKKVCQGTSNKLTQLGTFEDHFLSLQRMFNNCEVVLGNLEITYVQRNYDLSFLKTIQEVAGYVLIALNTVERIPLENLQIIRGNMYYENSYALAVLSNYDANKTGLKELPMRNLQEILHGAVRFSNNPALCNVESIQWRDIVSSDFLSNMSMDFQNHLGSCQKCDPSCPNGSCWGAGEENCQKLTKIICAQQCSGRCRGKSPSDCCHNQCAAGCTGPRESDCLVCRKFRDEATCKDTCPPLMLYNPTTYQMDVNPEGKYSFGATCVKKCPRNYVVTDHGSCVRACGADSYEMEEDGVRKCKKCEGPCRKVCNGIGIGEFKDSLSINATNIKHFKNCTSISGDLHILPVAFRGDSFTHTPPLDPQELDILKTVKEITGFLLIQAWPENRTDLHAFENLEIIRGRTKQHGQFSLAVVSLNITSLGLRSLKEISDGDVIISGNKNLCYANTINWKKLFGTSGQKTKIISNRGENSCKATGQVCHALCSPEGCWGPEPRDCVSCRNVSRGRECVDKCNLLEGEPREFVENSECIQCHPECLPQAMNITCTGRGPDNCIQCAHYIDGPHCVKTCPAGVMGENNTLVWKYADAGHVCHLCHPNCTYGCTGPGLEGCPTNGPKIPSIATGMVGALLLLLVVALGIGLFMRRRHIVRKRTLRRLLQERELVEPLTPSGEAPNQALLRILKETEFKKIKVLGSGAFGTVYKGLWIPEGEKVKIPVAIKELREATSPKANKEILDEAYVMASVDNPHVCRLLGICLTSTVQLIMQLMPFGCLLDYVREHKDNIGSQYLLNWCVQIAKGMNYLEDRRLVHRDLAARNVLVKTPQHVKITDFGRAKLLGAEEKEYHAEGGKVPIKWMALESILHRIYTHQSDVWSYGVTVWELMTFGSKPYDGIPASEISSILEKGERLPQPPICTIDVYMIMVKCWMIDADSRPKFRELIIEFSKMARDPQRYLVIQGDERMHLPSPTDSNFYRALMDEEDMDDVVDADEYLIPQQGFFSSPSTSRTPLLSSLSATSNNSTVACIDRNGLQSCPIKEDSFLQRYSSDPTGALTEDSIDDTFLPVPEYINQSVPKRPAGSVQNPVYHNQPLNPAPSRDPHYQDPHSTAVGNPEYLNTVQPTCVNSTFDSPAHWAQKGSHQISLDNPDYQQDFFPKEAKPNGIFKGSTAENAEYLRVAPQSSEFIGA
Assay [4] deals with Epidermal growth factor receptor (Homo sapiens) (UniProt P00533). As to conditions: CL1-5, at 10 µM.
Chain of Epidermal growth factor receptor (Homo sapiens) (P00533 whole entry): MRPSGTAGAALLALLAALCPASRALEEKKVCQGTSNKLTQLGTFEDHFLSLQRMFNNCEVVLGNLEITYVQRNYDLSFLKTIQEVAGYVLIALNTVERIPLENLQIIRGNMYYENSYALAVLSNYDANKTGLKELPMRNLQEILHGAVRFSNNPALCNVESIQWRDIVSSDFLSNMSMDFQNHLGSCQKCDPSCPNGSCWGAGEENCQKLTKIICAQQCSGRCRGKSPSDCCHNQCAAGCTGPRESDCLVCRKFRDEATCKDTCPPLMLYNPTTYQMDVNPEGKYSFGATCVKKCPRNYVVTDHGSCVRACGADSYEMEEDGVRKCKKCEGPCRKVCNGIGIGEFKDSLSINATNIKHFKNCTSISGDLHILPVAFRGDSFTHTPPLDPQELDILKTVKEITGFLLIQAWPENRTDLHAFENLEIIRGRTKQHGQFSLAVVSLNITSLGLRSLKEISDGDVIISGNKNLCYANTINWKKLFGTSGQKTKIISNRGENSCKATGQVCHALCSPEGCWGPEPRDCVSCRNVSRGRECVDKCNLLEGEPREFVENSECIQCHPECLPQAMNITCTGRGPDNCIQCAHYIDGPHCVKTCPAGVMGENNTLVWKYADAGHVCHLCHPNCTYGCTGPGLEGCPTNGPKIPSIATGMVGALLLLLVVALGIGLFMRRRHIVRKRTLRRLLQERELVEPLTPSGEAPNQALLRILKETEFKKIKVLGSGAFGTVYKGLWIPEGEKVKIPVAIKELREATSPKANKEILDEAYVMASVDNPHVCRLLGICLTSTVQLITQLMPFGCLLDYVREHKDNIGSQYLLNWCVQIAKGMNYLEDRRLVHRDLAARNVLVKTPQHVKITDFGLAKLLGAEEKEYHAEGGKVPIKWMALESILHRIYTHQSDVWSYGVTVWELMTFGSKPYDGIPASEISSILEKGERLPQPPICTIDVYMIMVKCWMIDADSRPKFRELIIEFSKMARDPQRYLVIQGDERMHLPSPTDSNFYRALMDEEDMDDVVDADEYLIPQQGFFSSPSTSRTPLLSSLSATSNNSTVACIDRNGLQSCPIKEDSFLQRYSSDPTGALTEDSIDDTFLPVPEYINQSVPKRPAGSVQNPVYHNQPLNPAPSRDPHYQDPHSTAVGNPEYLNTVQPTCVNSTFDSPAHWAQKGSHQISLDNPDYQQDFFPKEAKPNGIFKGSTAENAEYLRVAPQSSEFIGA

SMILES strings stand for the structures. The source made the active and inactive calls. The calls are words filed in the database; no cut-off is given here.

For `COc1ccc(/C=C/C(=O)/C=C(O)/C=C/c2ccc(OC)c(OC)c2OC)cc1OC`, the inhibition result in assay [1], in assay [2], in assay [3] and in assay [4] was “Active” throughout.
With `CCOC(=O)CC/C(C(=O)/C=C/c1ccc(O)c(O)c1)=C(O)\C=C\c1ccc(O)c(O)c1`, the inhibition entry in assay [1] and in assay [3] was “inactive” each time. The inhibition entry in assay [2] and in assay [4] was “Active” throughout.
For `COC(=O)COc1ccc(/C=C/C(=O)/C=C(O)/C=C/c2ccc(OCC(=O)OC)c(OC)c2)cc1OC`, the inhibition result in assay [1], in assay [2], in assay [3] and in assay [4] was “inactive” each time.
In the case of `COc1cc(/C=C/C(=O)/C(CCC(=O)O)=C(O)/C=C/c2ccc(O)c(O)c2)ccc1O`, the inhibition entry in assay [1], in assay [2], in assay [3] and in assay [4] was “inactive” throughout.
For `CCOC(=O)/C=C/C(C(=O)/C=C/c1ccc(O)c(OC)c1)=C(O)\C=C\c1ccc(O)c(OC)c1`, the inhibition result in assay [1], in assay [2], in assay [3] and in assay [4] was “inactive” in each case.
Take `COc1cc(/C=C/C(=O)/C=C(O)/C=C/c2ccc(OCCCC(=O)O)c(OC)c2)ccc1OCCCC(=O)O`: the inhibition result in assay [1], in assay [2], in assay [3] and in assay [4] was “inactive” each time.
Take `COc1ccc(/C=C/C(=O)/C=C(O)/C=C/c2ccc(OC)c(OC)c2OC)c(OC)c1OC`: the inhibition result in assay [1], in assay [2], in assay [3] and in assay [4] was “Active” each time.
As to `COc1ccc(/C=C/C(=O)/C(C)=C(O)/C=C/c2ccc(OC)c(OC)c2)cc1OC`, the inhibition result in assay [1], in assay [2], in assay [3] and in assay [4] was “Active” throughout.
For `COc1cc(/C=C/C(=O)/C=C(O)/C=C/c2ccc(OCC(=O)Nc3ccccc3)c(OC)c2)ccc1OCC(=O)Nc1ccccc1`, the inhibition entry in assay [1], in assay [2], in assay [3] and in assay [4] was “inactive” throughout.
As to `CCOC(=O)CC/C(C(=O)/C=C/c1ccc(O)c(OC)c1)=C(O)\C=C\c1ccc(O)c(O)c1`, the inhibition entry in assay [1], in assay [2], in assay [3] and in assay [4] was “Active” each time.
For the molecule `CCOC(=O)CC/C(C(=O)/C=C/c1cc(O)c(OC)c(OC)c1)=C(O)\C=C\c1cc(O)c(OC)c(OC)c1`, the inhibition entry in assay [2] is “inactive”. The inhibition entry in assay [3] and in assay [4] was “Active” each time.
`CCOC(=O)CC/C(C(=O)/C=C/c1cc(OC)c(O)c(OC)c1)=C(O)\C=C\c1cc(OC)c(O)c(OC)c1`: the inhibition result in assay [1], in assay [2], in assay [3] and in assay [4] was “inactive” in each case.
On to `COc1cc(F)c(/C=C/C(=O)/C=C(O)/C=C/c2cc(OC)c(OC)cc2F)cc1OC`, for which the inhibition result in assay [1], in assay [2], in assay [3] and in assay [4] was “Active” each time.
With `CCOC(=O)/C=C/C(C(=O)/C=C/c1ccc(O)c(O)c1)=C(O)\C=C\c1ccc(O)c(OC)c1`, the inhibition result in assay [1], in assay [2], in assay [3] and in assay [4] was “inactive” in each case.
Turning to `CCOC(=O)CCCOc1ccc(/C=C/C(=O)/C=C(O)/C=C/c2ccc(OCCCC(=O)OCC)c(OC)c2)cc1OC`, the inhibition result in assay [1], in assay [2], in assay [3] and in assay [4] was “inactive” throughout.
On to `O=C(O)CC/C(C(=O)/C=C/c1ccc(O)c(O)c1)=C(O)\C=C\c1ccc(O)c(O)c1`, for which the inhibition result in assay [1], in assay [2], in assay [3] and in assay [4] was “inactive” in each case.
As to `COc1cc(OC)c(OC)cc1/C=C/C(=O)/C=C(O)/C=C/c1cc(OC)c(OC)cc1OC`, the inhibition entry in assay [1], in assay [2], in assay [3] and in assay [4] was “Active” throughout.
As for `COc1cc(OC)c(OC)cc1/C=C/C(O)=C/C(=O)/C=C/c1ccc(OC)c(OC)c1`, the inhibition entry in assay [1], in assay [2], in assay [3] and in assay [4] was “Active” each time.
Take `COc1cc(/C=C/C(=O)/C=C(O)/C=C/c2ccc(OCC(=O)O)c(OC)c2)ccc1OCC(=O)O`: the inhibition result in assay [1], in assay [2], in assay [3] and in assay [4] was “inactive” each time.
As for `COc1cc(/C=C/C(=O)/C(CCC(=O)O)=C(O)/C=C/c2ccc(O)c(OC)c2)ccc1O`, the inhibition entry in assay [1], in assay [2], in assay [3] and in assay [4] was “inactive” in each case.
In the case of `COc1cc(/C=C/C(O)=C/C(=O)/C=C/c2ccc(O)cc2)ccc1O`, the inhibition entry in assay [1], in assay [2], in assay [3] and in assay [4] was “inactive” in each case.
On to `COc1cc(/C=C/C(=O)/C(CCC(=O)O)=C(O)/C=C/c2ccc(OCCCC(=O)O)c(OC)c2)ccc1OCCCC(=O)O`, for which the inhibition entry in assay [1], in assay [2], in assay [3] and in assay [4] was “inactive” each time.
As for `CCOC(=O)CC/C(C(=O)/C=C/c1ccc(OC)c(OC)c1)=C(O)\C=C\c1ccc(OC)c(OC)c1`, the inhibition entry in assay [1], in assay [2], in assay [3] and in assay [4] was “inactive” each time.
On to `CCOC(=O)CC/C(C(=O)/C=C/c1ccc(O)c(OC)c1)=C(O)\C=C\c1ccc(O)c(OC)c1`, for which the inhibition result in assay [1] and in assay [3] was “inactive” throughout. Further, the inhibition entry in assay [2] and in assay [4] was “Active” throughout.
Take `CCOC(=O)/C=C/C(C(=O)/C=C/c1ccc(OC)c(OC)c1)=C(O)\C=C\c1ccc(OC)c(OC)c1`: the inhibition entry in assay [1], in assay [2], in assay [3] and in assay [4] was “inactive” in each case.
As for `COc1cc(/C=C/C(O)=C/C(=O)/C=C/c2ccc(O)c(O)c2)ccc1O`, the inhibition result in assay [1] and in assay [3] was “Active” in each case. Besides, the inhibition entry in assay [2] and in assay [4] was “inactive” each time.

For the origin of these results see ChEMBL document CHEMBL3400092 (2015).
